From ChEMBL document CHEMBL1138525 (J Med Chem, 2009)
Values belong to the molecule of their own block, whether it stands above or below them. Activity calls are given as the source filed them. The rule behind the calls is not given here.

How the values were obtained:
[1] = tested on: P2Y purinoceptor 2 (Homo sapiens), P41231 [R272A]; assay: Agonist activity at N-terminal HA epitope-tagged human P2Y2 receptor R272A mutant expressed in human 1321N1 cells assessed as increase in intracellular calcium level up to 300 uM relative to carbachol; assay type: functional, cell-based
Sequence of P2Y purinoceptor 2 (Homo sapiens), P41231 [R272A] (P41231 whole entry R272A): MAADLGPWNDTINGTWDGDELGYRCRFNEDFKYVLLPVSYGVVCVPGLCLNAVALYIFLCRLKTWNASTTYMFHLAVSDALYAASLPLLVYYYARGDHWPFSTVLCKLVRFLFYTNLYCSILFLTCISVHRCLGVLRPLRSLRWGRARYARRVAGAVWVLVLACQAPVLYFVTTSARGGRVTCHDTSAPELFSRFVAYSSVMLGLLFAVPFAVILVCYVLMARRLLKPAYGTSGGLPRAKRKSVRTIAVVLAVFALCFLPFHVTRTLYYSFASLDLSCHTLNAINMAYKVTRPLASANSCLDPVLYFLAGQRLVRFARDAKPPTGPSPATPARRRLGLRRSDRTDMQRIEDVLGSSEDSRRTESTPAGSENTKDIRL
Method in brief: (§1)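 Retrovirally transduced stable 1321N1 astrocytoma lines (wild-type lines of differing expression, or mutants) in suspension, loaded with Oregon Green BAPTA-1/AM for 1 h at room temperature. Cells were plated at 150000 per well in Krebs-HEPES pH 7.4 and held 20 min at 28 °C in the dark. Agonist was then injected, with fluorescence read at ex 485/em 520 nm for 60 × 0.4 s.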

[2] = tested on: P2Y purinoceptor 2 (Homo sapiens), P41231 [C278S]; assay: Agonist activity at N-terminal HA epitope-tagged human P2Y2 receptor C278S mutant expressed in human 1321N1 cells assessed as increase in intracellular calcium level relative to carbachol; assay type: functional, cell-based; method in brief: as §1
Sequence of P2Y purinoceptor 2 (Homo sapiens), P41231 [C278S] (P41231 whole entry C278S): as the sequence (P41231 whole entry R272A) above, with A272R, C278S counted along it

P2Y purinoceptor 2 [3] = molecular target: T1, P2Y purinoceptor 2 (Homo sapiens, UniProt P41231); assay: Agonist activity at N-terminal HA epitope-tagged wild type 4 human P2Y2 receptor expressed in human 1321N1 cells assessed as increase in intracellular calcium level relative to carbachol; assay type: functional, cell-based; method in brief: as §1
T1 sequence (P41231 whole entry): as the sequence (P41231 whole entry R272A) above, with A272R counted along it

[4] = tested on: P2Y purinoceptor 2 (Homo sapiens), P41231 [Y118A]; assay: Agonist activity at N-terminal HA epitope-tagged human P2Y2 receptor Y118A mutant expressed in human 1321N1 cells assessed as increase in intracellular calcium level relative to carbachol; assay type: functional, cell-based; method in brief: as §1
Sequence of P2Y purinoceptor 2 (Homo sapiens), P41231 [Y118A] (P41231 whole entry Y118A): as the sequence (P41231 whole entry R272A) above, with Y118A, A272R counted along it

[5] = tested on: P2Y purinoceptor 2 (Homo sapiens), P41231 [R194H]; assay: Agonist activity at N-terminal HA epitope-tagged human P2Y2 receptor R194H mutant expressed in human 1321N1 cells assessed as increase in intracellular calcium level relative to carbachol; assay type: functional, cell-based; method in brief: as §1
Sequence of P2Y purinoceptor 2 (Homo sapiens), P41231 [R194H] (P41231 whole entry R194H): as the sequence (P41231 whole entry R272A) above, with R194H, A272R counted along it

P2Y purinoceptor 2 [6] = molecular target: T1, P2Y purinoceptor 2; assay: Agonist activity at N-terminal HA epitope-tagged wild type 3 human P2Y2 receptor expressed in human 1321N1 cells assessed as increase in intracellular calcium level relative to carbachol; assay type: functional, cell-based; method in brief: as §1
[7] = tested on: P2Y purinoceptor 2 (Homo sapiens), P41231 [Y114A]; assay: Agonist activity at N-terminal HA epitope-tagged human P2Y2 receptor Y114A mutant expressed in human 1321N1 cells assessed as increase in intracellular calcium level relative to carbachol; assay type: functional, cell-based; method in brief: as §1
Sequence of P2Y purinoceptor 2 (Homo sapiens), P41231 [Y114A] (P41231 whole entry Y114A): as the sequence (P41231 whole entry R272A) above, with Y114A, A272R counted along it

[8] = tested on: P2Y purinoceptor 2 (Homo sapiens), P41231 [R180A]; assay: Agonist activity at N-terminal HA epitope-tagged human P2Y2 receptor R180A mutant expressed in human 1321N1 cells assessed as increase in intracellular calcium level relative to carbachol; assay type: functional, cell-based; method in brief: as §1
Sequence of P2Y purinoceptor 2 (Homo sapiens), P41231 [R180A] (P41231 whole entry R180A): as the sequence (P41231 whole entry R272A) above, with R180A, A272R counted along it

[9] = tested on: P2Y purinoceptor 2 (Homo sapiens), P41231 [S296A]; assay: Agonist activity at N-terminal HA epitope-tagged human P2Y2 receptor S296A mutant expressed in human 1321N1 cells assessed as increase in intracellular calcium level relative to carbachol; assay type: functional, cell-based; method in brief: as §1
Sequence of P2Y purinoceptor 2 (Homo sapiens), P41231 [S296A] (P41231 whole entry S296A): as the sequence (P41231 whole entry R272A) above, with A272R, S296A counted along it

[10] = tested on: P2Y purinoceptor 2 (Homo sapiens), P41231 [R177A,R180A]; assay: Agonist activity at N-terminal HA epitope-tagged human P2Y2 receptor R177A_R180A double mutant expressed in human 1321N1 cells assessed as increase in intracellular calcium level relative to carbachol; assay type: functional, cell-based; method in brief: as §1
Sequence of P2Y purinoceptor 2 (Homo sapiens), P41231 [R177A,R180A] (P41231 whole entry R177A/R180A): as the sequence (P41231 whole entry R272A) above, with R177A, R180A, A272R counted along it

[11] = tested on: P2Y purinoceptor 2 (Homo sapiens), P41231 [Y198A]; assay: Agonist activity at N-terminal HA epitope-tagged human P2Y2 receptor Y198A mutant expressed in human 1321N1 cells assessed as increase in intracellular calcium level relative to carbachol; assay type: functional, cell-based; method in brief: as §1
Sequence of P2Y purinoceptor 2 (Homo sapiens), P41231 [Y198A] (P41231 whole entry Y198A): as the sequence (P41231 whole entry R272A) above, with Y198A, A272R counted along it

[12] = tested on: P2Y purinoceptor 2 (Homo sapiens), P41231 [R177A]; assay: Agonist activity at N-terminal HA epitope-tagged human P2Y2 receptor R177A mutant expressed in human 1321N1 cells assessed as increase in intracellular calcium level relative to carbachol; assay type: functional, cell-based; method in brief: as §1
Sequence of P2Y purinoceptor 2 (Homo sapiens), P41231 [R177A] (P41231 whole entry R177A): as the sequence (P41231 whole entry R272A) above, with R177A, A272R counted along it

P2Y purinoceptor 2 [13] = molecular target: P2Y purinoceptor 2 (Homo sapiens, UniProt P41231, R177A/R180A); assay: Antagonist activity at N-terminal HA epitope-tagged human P2Y2 receptor R177A_R180A double mutant expressed in human 1321N1 cells assessed as inhibition of UTP-induced calcium mobilization; assay type: functional, cell-based
Sequence of P2Y purinoceptor 2 (Homo sapiens, UniProt P41231, R177A/R180A) (P41231 whole entry R177A/R180A): as the sequence (P41231 whole entry R272A) above, with R177A, R180A, A272R counted along it
Method in brief: (§2)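 1321N1 cells expressing wild-type or mutant receptor were dye-loaded with Oregon Green BAPTA-1/AM in Krebs-HEPES pH 7.4. Antagonist was preincubated for 20 min at 28 °C in the dark. Cells were then stimulated with UTP at a concentration giving 80-90% of maximal response. Calcium fluorescence read at 520 nm (excitation 485 nm).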

P2Y purinoceptor 2 [14] = molecular target: T1, P2Y purinoceptor 2; assay: Antagonist activity at N-terminal HA epitope-tagged wild type 3 human P2Y2 receptor expressed in human 1321N1 cells assessed as inhibition of UTP-induced calcium mobilization; assay type: functional, cell-based; method in brief: as §2
P2Y purinoceptor 2 [15] = molecular target: P2Y purinoceptor 2 (Homo sapiens, UniProt P41231, Y198A); assay: Antagonist activity at N-terminal HA epitope-tagged human P2Y2 receptor Y198A mutant expressed in human 1321N1 cells assessed as inhibition of UTP-induced calcium mobilization; assay type: functional, cell-based; method in brief: as §2
Sequence of P2Y purinoceptor 2 (Homo sapiens, UniProt P41231, Y198A) (P41231 whole entry Y198A): as the sequence (P41231 whole entry R272A) above, with Y198A, A272R counted along it

[16] = tested on: P2Y purinoceptor 2 (Homo sapiens), P41231 [R180A]; assay: Antagonist activity at N-terminal HA epitope-tagged human P2Y2 receptor R180A mutant expressed in human 1321N1 cells assessed as inhibition of UTP-induced calcium mobilization; assay type: functional, cell-based; settings: concentration not given here
P2Y purinoceptor 2 [17] = molecular target: P2Y purinoceptor 2 (Homo sapiens, UniProt P41231, C278S); assay: Antagonist activity at N-terminal HA epitope-tagged human P2Y2 receptor C278S mutant expressed in human 1321N1 cells assessed as inhibition of UTP-induced calcium mobilization; assay type: functional, cell-based; method in brief: as §2
Sequence of P2Y purinoceptor 2 (Homo sapiens, UniProt P41231, C278S) (P41231 whole entry C278S): as the sequence (P41231 whole entry R272A) above, with A272R, C278S counted along it

P2Y purinoceptor 2 [18] = molecular target: P2Y purinoceptor 2 (Homo sapiens, UniProt P41231, Y114A); assay: Antagonist activity at N-terminal HA epitope-tagged human P2Y2 receptor Y114A mutant expressed in human 1321N1 cells assessed as inhibition of UTP-induced calcium mobilization; assay type: functional, cell-based; method in brief: as §2
Sequence of P2Y purinoceptor 2 (Homo sapiens, UniProt P41231, Y114A) (P41231 whole entry Y114A): as the sequence (P41231 whole entry R272A) above, with Y114A, A272R counted along it

[19] = tested on: P2Y purinoceptor 2 (Homo sapiens), P41231 [UNDEFINED MUTATION]; assay: Ratio of IC50 for N-terminal HA epitope-tagged human P2Y2 receptor C278S mutant to IC50 for wild type 3 human P2Y2 receptor
Sequence of P2Y purinoceptor 2 (Homo sapiens), P41231 [UNDEFINED MUTATION] (P41231 whole entry, looked up, stated change not applied): as the sequence (P41231 whole entry R272A) above, with A272R counted along it

P2Y purinoceptor 2 [20] = molecular target: P2Y purinoceptor 2 (Homo sapiens, UniProt P41231, Y118A); assay: Antagonist activity at N-terminal HA epitope-tagged human P2Y2 receptor Y118A mutant expressed in human 1321N1 cells assessed as inhibition of UTP-induced calcium mobilization; assay type: functional, cell-based; method in brief: as §2
Sequence of P2Y purinoceptor 2 (Homo sapiens, UniProt P41231, Y118A) (P41231 whole entry Y118A): as the sequence (P41231 whole entry R272A) above, with Y118A, A272R counted along it

[21] = tested on: P2Y purinoceptor 2 (Homo sapiens), P41231 [R177A]; assay: Antagonist activity at N-terminal HA epitope-tagged human P2Y2 receptor R177A mutant expressed in human 1321N1 cells assessed as inhibition of UTP-induced calcium mobilization; assay type: functional, cell-based; settings: concentration not given here

- Efficacy [1]: inactive
- Efficacy [2]: inactive
- Efficacy (P2Y purinoceptor 2 [3]): 98%
- Efficacy [4]: 25%
- Efficacy [5]: 85%
- Efficacy (P2Y purinoceptor 2 [6]): 60%
- Efficacy [7]: 142%
- Efficacy [8]: 72%
- Efficacy [9]: 5%
- Efficacy [10]: 101%
- Efficacy [11]: 127%
- Efficacy [12]: 102%
SMILES: O=c1ccn([C@@H]2O[C@H](COP(=O)(O)OP(=O)(O)OP(=O)(O)OP(=O)(O)OC[C@H]3O[C@@H](n4ccc(=O)[nH]c4=O)[C@H](O)[C@@H]3O)[C@@H](O)[C@H]2O)c(=O)[nH]1

SMILES: Nc1c(S(=O)(=O)O)cc(Nc2ccc(Nc3nc(Cl)nc(Nc4cccc(S(=O)(=O)O)c4)n3)c(S(=O)(=O)O)c2)c2c1C(=O)c1ccccc1C2=O [RB 2]
- IC50 (P2Y purinoceptor 2 [13]): 18600 nM
- IC50 (P2Y purinoceptor 2 [14]): 1620 nM
- IC50 (P2Y purinoceptor 2 [15]): 9300 nM
- inhibition [16]: 55%
- IC50 (P2Y purinoceptor 2 [17]): 1050 nM
- IC50 (P2Y purinoceptor 2 [18]): > 100000 nM
- Ratio IC50 [19]: 0.6
- IC50 (P2Y purinoceptor 2 [20]): 1570 nM
- inhibition [21]: 55%
